Experimental data taken from PMC7164687 (Antiviral research, 2020).
Where a name gives a salt, the structure may show the parent alone.

Columns and labels:
[1] = Cytotoxicity assay in PXB cells; format: cell-based; conditions: human
HIV-1LAI = assay: microbe, parasite or virus in culture; format: cell-based; conditions: Human immunodeficiency virus 1, MT2, 168 h, read-out: IC50 against HIV-1LAI
HBVWT^Ce = HBVWT^Ce viremia in infected human-liver-chimeric mice; format: in vivo; conditions: for reduction of HBVWT^Ce DNA (viremia), day 14: 14 days, average reduction by day 14
HBVETV^R = HBVETV^R viremia in infected human-liver-chimeric mice; format: in vivo; conditions: for reduction of HBVETV^R viremia, day 14: 14 days, average reduction by day 14; for block of HBVETV^R viremia: once-daily peroral 1 mg/kg/day over 14 days, abstract
Summary of the method: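 uPA/SCID mice with livers repopulated by human hepatocytes, infected with recombinant ETV-resistant HBV clone (L180M/S202G/M204V). Dosing began 7–14 weeks after inoculation: test compound, ETV or saline given intragastrically at 1 mg/kg once daily for 14 days, n=2–4 per group. Serum HBV-DNA (S gene) measured by real-time PCR. Change from day 0 compared by repeated-measures ANOVA, two-tailed, uncorrected.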

[2] = format: in vivo, human-liver-chimeric mice; conditions: 1 mg/kg/day oral, 14 days, HBV-infected mice
HBVWT^D = assay: microbe, parasite or virus in culture; format: cell-based; conditions: Hepatitis B virus, HepG2.2.15, read-out: anti-HBV activity IC50
PXB cells = assay: Cytotoxicity assay in PXB cells; format: cell-based; conditions: read-out: CC50 in PXB cells; PXB cells, continuous exposure; mean ± 1 S.D.
[3] = system: human DNA polymerases, α, β, and γ; conditions: ref Nakata et al., 2007; cited from earlier work
[4] = CC50 in PXB cells, PXB cells, continuous exposure, mean ± 1 S.D.
[5] = 1 mg/kg/day oral, average reduction by 3 days after start

In the case of `CC(C)(C)C(=O)OCOP(=O)(COCCn1cnc2c(N)ncnc21)OCOC(=O)C(C)(C)C` [ADV, adefovir dipivoxil], the CC50 [1, 4] is reported as 71500 ± 19300 nM and the IC50 (HIV-1LAI) is reported as 660 ± 200 nM.

With `CC(C)OC(=O)[C@H](C)N[P@](=O)(CO[C@H](C)Cn1cnc2c(N)ncnc21)Oc1ccccc1` [TAF, tenofovir alafenamide] the CC50 [1] was 5700 ± 1900 nM and the IC50 (HIV-1LAI) was 4 ± 2 nM.

Compound `N#C[C@]1(CO)O[C@@H](n2cnc3c(N)ncnc32)C[C@@H]1O` [CdA, 4’-C-cyano-2’-deoxyadenosine] has a CC50 [1, 4] of 5400 ± 1500 nM and an IC50 (HIV-1LAI) of 94 ± 4 nM.

In the case of `C=C1[C@H](CO)[C@@H](O)C[C@@H]1n1cnc2c(=O)[nH]c(N)nc21` [ETV, entecavir], the “reduction of HBVWT^Ce DNA (viremia), day 14” value (HBVWT^Ce; 1 mg/kg/day oral) is reported as 2.2 log10 copies/mL, the CC50 [1, 4] is reported as 252000 ± 37500 nM and the “reduction of HBVETV^R viremia, day 14” value (HBVETV^R; 1 mg/kg/day oral) is reported as 0.5 log10 copies/mL. The “block of HBVETV^R viremia” value (HBVETV^R) was “only slightly suppressed”, the IC50 (HIV-1LAI) was 1000 ± 400 nM and the “changes in serum human albumin levels” value [2] was “no significant differences”.

In the case of `CC(C)OC(=O)OCOP(=O)(CO[C@H](C)Cn1cnc2c(N)ncnc21)OCOC(=O)OC(C)C` [TDF, tenofovir disoproxil fumarate], the CC50 ([1]; PXB cells) is reported as 33400 ± 10900 nM and the IC50 (HIV-1LAI) is reported as 30 ± 10 nM.

With `N#C[C@]1(CO)O[C@@H](n2cnc3c(=O)[nH]c(N)nc32)C[C@@H]1O` [CdG, 4’-C-cyano-2’-deoxyguanosine] the CC50 [1, 4] was 370 ± 30 nM and the IC50 (HIV-1LAI) was 0.6 ± 0.1 nM.

In the case of `N#C[C@]1(CO)O[C@@H](n2cc(F)c3c(N)ncnc32)C[C@@H]1O` [CdFA, 4’-C-cyano-7-deaza-7-fluoro-2’-deoxyadenosine], the “reduction of HBVWT^Ce DNA (viremia), day 14” value (HBVWT^Ce; 1 mg/kg/day oral) is reported as 0.7 log10 copies/mL, the “reduction of HBVWT^Ce DNA (viremia), day 3” value (HBVWT^Ce; [5]) is reported as 0.5 log10 copies/mL and the “block of HBVWT viremia” value (HBVWT^Ce; once-daily peroral 1 mg/kg/day over 14 days, abstract) is reported as 0.7 logs. For the same compound, the IC50 (HBVWT^D) was about 26 nM, the CC50 (PXB cells) was 55900 ± 5700 nM and the “reduction of HBVETV^R viremia, day 14” value (HBVETV^R; 1 mg/kg/day oral) was 1.2 log10 copies/mL. The “reduction of HBVETV^R viremia, day 3” value (HBVETV^R; [5]) was 0.6 log10 copies/mL, the “block of HBVETV^R viremia” value (HBVETV^R) was 1.2 logs and the IC50 (HIV-1LAI) was 880 ± 10 nM.

In the case of `C#C[C@]1(CO)O[C@@H](n2cnc3c(N)nc(F)nc32)C[C@@H]1O` [EFdA, 4’-ethynyl-2-fluoro-2’-deoxyadenosine], the “inhibition of the activity of human DNA polymerases α, β, and γ” value [3] is given as “little inhibition”.

Compound `Nc1ccn([C@@H]2CS[C@H](CO)O2)c(=O)n1` [3TC, lamivudine] has a CC50 [1, 4] of over 100000 nM and an IC50 (HIV-1LAI) of 660 ± 150 nM.
